Compound activity deposited in PubChem by Johns Hopkins Ion Channel Center.
KCNQ1 act: potentiates or activates the human KCNQ1 potassium channel. CHO-K1 KCNQ1, thallium flux FluxOR fluorescence; active compounds read high. B-score at 10 µM. 310,000 tested, 0.35% active;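 active = fluorescence ratio B-score, a plate-corrected score, at least three library SD, with initial intensity B-score within 5 SD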
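assay system = KCNQ1-transfected CHO-K1 cells | medium = assay buffer with matched DMSO | probe or stimulus = depolarizing K+/Tl+ stimulus, K2SO4 and Tl2SO4 each 12.5 mM in 5x stock | dosing = single dose | incubation = dye 90 min, compound 20 min, room temperature | detection = kinetic FluxOR fluorescence, 10 s baseline plus 110 s post-stimulus | evaluation = ratio B score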
KCNK3 inh: human KCNK3 channel inhibition, primary screen | CHO-KCNK3 thallium flux, FluxOR fluorescence; active compounds read low | AID 602410 | B-score at 10 µM | 340,000 tested, 0.84% active | O14649;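 active = B-score under library mean minus 4 SD, starting fluorescence ratio at most library mean plus 5 SD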;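 note: more negative B-score means stronger inhibition of thallium flux through KCNK3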
hERG rescue: hERG (human) protection from proarrhythmic block; activation (rescue from dofetilide block), less the hit threshold, % at 10 µM; Q12809; 310,000 tested, 0.51% active; CHO-hERG, FluxOR thallium flux, dofetilide IC70 present;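 active = activation above the mean of controls blocked by dofetilide plus 5 SD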;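 note: thallium influx through hERG after potassium depolarization seen as dye fluorescence rise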
KCNK9 block: human KCNK9 channel inhibition; Q9NPC2; HEK293 KCNK9, FluxOR thallium flux fluorescence; active compounds read low; B-score at 10 µM; 310,000 tested, 1.2% active;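 active = ratio B-score over 3 SD below the library mean, with starting fluorescence within 5 SD of its mean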;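 note: negative B-score means less thallium flux so channel inhibition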
Kir21 inh: inhibitors of mouse Kir2.1 inward-rectifier potassium channel; 310,000 tested, 0.85% active; B-score at 10 µM; HEK293-Kir2.1, FluxOR thallium flux fluorescence; active compounds read low;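 active = fluorescence ratio B-score at or below minus 3 SD of library scores, with starting-brightness B-score within 2 SD, cut at about -4.2 in these data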;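 note: channel flux triggered by added potassium and thallium sulfate stimulus; B-score of peak minus minimum fluorescence over baseline after thallium stimulus; more negative B-score means stronger Kir2.1 block with less thallium influx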
KCNQ1 inh: blocks the human KCNQ1 potassium channel. CHO-K1 KCNQ1, FluxOR thallium flux fluorescence; active compounds read high. AID 2642. 310,000 tested, 1.3% active. B-score at 10 µM. P51787;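 active = compounds whose thallium flux B-score, printed positive for inhibition, exceeds three library SD while starting fluorescence stays within three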;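 note: channel opened by potassium depolarization with thallium stimulus after 20 min compound exposure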
KCNK3 confirm: confirmation of human KCNK3 two-pore domain potassium channel inhibitors | shares compounds with KCNK3 inh | CHO-KCNK3 thallium flux, FluxOR fluorescence; 0% buffer, 100% carvedilol maximal block | ratio percent of control, % at 10 µM | 2,400 tested, 99% active;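 active = ratio percent of control, averaged over triplicates, above buffer control mean plus 5 SD, cut at about 64% in these data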;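 note: ratio is the fluorescence rise from min to max over baseline after thallium stimulus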
KCNK3 uninduced: KCNK3 inhibitor counter-screen hit in non-induced cells. shares compounds with KCNK3 inh. non-induced KCNK3 parental cells, FluxOR thallium flux; active compounds read low. 2,400 tested, 40% active. thallium flux ratio (lower = more inhibition) at 10 µM;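 active = thallium flux ratio, averaged over three wells, more than 5 SD below the buffer control mean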;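 note: host cells are CHO cells without KCNK3 induction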
Hits are given with their value; 0 = inactive; - = no result shown. Shown are actives, neighbours in structure and some others; about 3.7% of the full set was active somewhere.

SMILES	KCNQ1 act	KCNK3 inh	hERG rescue	KCNK9 block	Kir21 inh	KCNQ1 inh	KCNK3 confirm	KCNK3 uninduced
COc1ccc(/C=C/c2ccc3c(Br)ccc(O)c3n2)cc1	0	0	0	0	0	0	-	-
COc1cccc(CNC(=O)CN2C(=O)c3ccccc3S2(=O)=O)c1	0	0	0	0	0	0	-	-
C=CCn1c(C)cc(C(=O)COc2ccc(N(C)S(=O)(=O)c3ccc(NC(C)=O)cc3)cc2)c1C	-	-12	-	-	-	-	105	0
CCN(CCCNC(=O)CNC(=O)c1nn(-c2ccc(OC)cc2)c(=O)c2ccccc12)c1cccc(C)c1	0	-12	0	0	0	0	117	0
Cc1oc(-c2cccc(Cl)c2)nc1CN1CCCC(C(=O)NC(C)c2ccc3c(c2)OCCO3)C1 (stereo not given)	0	-11	0	0	0	0	127	0.12
Cc1noc(C)c1COc1ccccc1C(=O)NCCc1ccccc1	-	0	-	-	-	-	-	-
Cc1cc(=O)oc2cc(NC(=O)COc3ccccc3[N+](=O)[O-])ccc12	-	0	-	-	-	-	-	-
O=C(COc1ccc(F)cc1)NCCCn1ccnc1	0	0	0	0	0	0	-	-
CCOC(=O)c1ccc(NC2c3ccccc3C(=O)N2c2cccnc2)cc1 (stereo not given)	0	-9.7	0	0	0	0	112	0
CC(C)(C)c1ccc(C(=O)/C(C#N)=C/c2cccs2)cc1	0	-12.1	0	0	0	6	111.3	0
Fc1ccc(Br)cc1/C=N/N1CCN(c2ccccc2)CC1	0	-9.3	0	0	0	0	96	0
COCc1c(C(=O)OCC(=O)c2c(N)n(CC(C)C)c(=O)n(C)c2=O)oc2ccccc12	0	0	0	0	0	0	-	-
Cc1sc2ncnc(N3CCN(S(=O)(=O)c4ccc(F)cc4)CC3)c2c1C	0	-11	0	0	0	0	124	0.16
COc1ccccc1CNC(c1ccccc1)c1ccccc1	0	0	0	0	0	0	-	-
CC(=O)Oc1ccc(C(=O)Nc2ccccc2C(=O)Nc2ccc(C(=O)O)cc2)cc1	0	0	0	0	0	0	-	-
O=C(/C=C/c1ccc(N2CCCCC2)c([N+](=O)[O-])c1)c1ccc(O)cc1	0	-11.2	0	-7.76	0	0	123.3	0
Cc1cc(SCC(=O)OCC(=O)N(C)c2ccccc2)nc2ccccc12	0	0	0	0	0	0	-	-
COc1cccc(NC(=O)CSc2nc3c(sc4ccccc43)c(=O)n2CCN(C)C)c1	0	0	0	0	0	0	-	-
c1ccc(CNc2nc(N3CCN(Cc4ccccc4)CC3)nc3ccccc23)cc1	0	-10	0	0	0	12	113	0
Cc1ccc(C(=O)Nc2cccc3cccnc23)cc1C	0	-9.9	0	0	0	0	95	0
COc1ccc(CNCC(O)(c2ccc(Cl)cc2)c2ccc(Cl)cc2)cc1	0	-9.3	0	0	0	0	131	0
O=C(Cn1c(=O)n(Cc2ccco2)c(=O)c2ccccc21)Nc1cccc(Cl)c1	0	-14	0	0	0	0	97.7	0
CC(Nc1nc(-c2cccnc2)nc2ccccc12)c1ccc(F)cc1 (stereo not given)	0	-17	0	-7.9	0	8	125	0
COc1ccc(OC)c(/C=C/C(=O)N2CCCc3ccccc32)c1	0	-11	0	0	0	0	113	0
Cc1c(/C=N/NC(=O)c2ccc(Br)o2)cnn1C	0	0	0	0	0	0	-	-
SMILES	KCNQ1 act	KCNK3 inh	hERG rescue	KCNK9 block	Kir21 inh	KCNQ1 inh	KCNK3 confirm	KCNK3 uninduced
COc1c(C(=O)Nc2ccc(Br)cn2)ccc2ccccc12	0	-11	0	-7.2	0	0	97	0.16
COc1ccccc1C(=O)COC(=O)CN1C(=O)C2CC=CCC2C1=O (stereo not given)	0	0	0	0	0	0	-	-
CNc1ccc(Br)cc(C(=O)/C=C/c2ccc(Cl)cc2Cl)c1=O	0	-9.7	0	0	0	10	117	0.12
C=CCn1c(O)c(N=NC(=O)CNC(=O)Cc2ccccc2)c2ccccc21	0	0	0	0	0	0	-	-
O=C(COc1ccccc1)Nc1ccccc1N1CCCCC1	0	-11	0	0	0	0	128	0
CCOC(=O)c1sc2nc(C)nc(NCc3ccc(Cl)cc3)c2c1C	0	-10.6	0	0	0	0	121.3	0.133
Cc1ccc(/C=C/C(=O)Nc2ccc([N+](=O)[O-])cc2)o1	0	0	0	0	0	0	-	-
CC(c1cccs1)N(Cc1ccco1)C(=S)Nc1ccccc1Cl (stereo not given)	0	-8.96	0	0	0	0	106.7	0
Cc1cc(C)c(NC(=O)/C(=C/c2ccco2)c2ccccc2)c(C)c1	0	-9	0	0	0	0	108	0
CCCCCCNCc1ccc(Br)cc1	0	-9.7	0	0	0	0	77	0
COc1ccc(C(=O)Nc2ccccc2)cc1NC(=O)c1cccs1	0	0	0	0	0	0	-	-
COc1ccc(Nc2nc(-c3cccs3)cs2)c(OC)c1	0	0	0	0	0	0	-	-
CC(C)C(CCN1C(=O)c2ccccc2C1=O)c1ccco1 (stereo not given)	0	0	0	0	0	0	-	-
CCOc1cccc(C(=O)Nc2cccc(-c3nnc(-c4ccccc4)o3)c2)c1	0	-10.7	0	0	0	0	121.0	0.14
Fc1cccc(Cl)c1CSc1nnc(CNc2ccccc2)o1	0	0	0	0	0	0	-	-
CCOc1ccc(S(=O)(=O)N2CCOCC2)cc1NC(=O)CSC(=S)N1CCCC1	0	0	0	0	0	0	-	-
COc1cc(Cl)c(C)cc1NC(=O)CSc1ccccc1	0	-9.4	0	0	0	0	113	0
COCCC(=O)N1CCCC(C(=O)c2ccc3c4c(cccc24)CC3)C1 (stereo not given)	0	-11	0	0	0	0	86	0.15
COc1ccc(C(=O)CSC2=C(C#N)C3(CCCCC3)C(C#N)=C(N)N2)cc1	0	-10.4	0	0	0	0	112.3	0.125
CCCN(CCC)S(=O)(=O)c1ccc(C)cc1	0	0	0	0	0	0	-	-
CCOC(=O)c1ccc(N(CC(=O)NC2CCCCC2)C(=O)CNC(=O)c2ccco2)cc1	0	0	0	0	0	0	-	-
O=Cc1c(-c2ccccc2)cc2oc3ccccc3cc1-2	0	0	0	0	0	0	-	-
COc1ccc(Cl)cc1NC(=O)C1CCN(C(=O)Nc2ccccc2)CC1	-	0	-	-	-	-	-	-
CC(C)Cn1c(N)c(C(=O)CSc2nc3ccccc3c(=O)n2CCCN2CCOCC2)c(=O)n(C)c1=O	0	-	0	0	0	0	-	-
